Experimental data: ChEMBL document CHEMBL6083194, “Discovery and evaluation of 3-(2-isocyanobenzyl)-1H-indole derivatives as potential quorum sensing inhibitors for the control of Pseudomonas aeruginosa infections in vitro” (RSC Med Chem, 2024)
Values after ≈ are worked out from the molar mass of the structure shown. Each block holds one compound with its values, some of them ahead of it. Active and inactive are the calls of the source. The rule behind the calls is not given here.

What was measured:
[1] = Inhibition of quorum sensing system in Chromobacterium violaceum CV026
Outline: (§1)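 Plate screen. CV026 grown overnight in LB with 50 μg ml−1 kanamycin; 15 μl seeded into 15 ml LB agar (1.0% agarose) containing 20 μM C4-HSL. PAO1 plates run in parallel. Test colonies inoculated by toothpick, incubated overnight at 37 °C. Ring of colourless viable cells around the colony scored as inhibition.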

Pseudomonas aeruginosa [2] = assay: Inhibition of rhamnolipid production in Pseudomonas aeruginosa PAO1 at 1/2 times MIC by orcinol method; format: functional
Outline: (§2)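 Overnight PAO1 diluted 1:100 into LB with compound, 37 °C, 180 rpm; DMSO control. Supernatant (100 μL) mixed with 900 μL 0.19% orcinol in 53% H2SO4, heated 30 min at 80 °C, cooled, read at 421 nm.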

Pseudomonas aeruginosa [3] = assay: Inhibition of rhamnolipid production in Pseudomonas aeruginosa PAO1 at 1/2 to 1/4 times MIC by orcinol method; format: functional, organism-based; outline: as §2
Pseudomonas aeruginosa [4] = assay: Inhibition of biofilm formation in Pseudomonas aeruginosa PAO1 incubated for 24 hrs crystal violet staining based SEM assay; format: functional, organism-based
[5] = Inhibition of quorum sensing system in Pseudomonas aeruginosa PAO1; outline: as §1
Pseudomonas aeruginosa [6] = assay: Inhibition of biofilm formation in Pseudomonas aeruginosa PAO1 at 1/2 times MIC incubated for 24 hrs crystal violet staining based SEM assay; format: functional
Pseudomonas aeruginosa [7] = assay: Antibacterial activity against Pseudomonas aeruginosa PAO1 by serial dilution method; format: functional
Outline: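 PAO1 in LB, 37 °C. MIC by CLSI 2-fold serial dilution in Mueller–Hinton broth, inoculum 1–5 × 10^5 CFU mL−1, DMSO stocks. Growth curves: overnight culture diluted to OD600 = 0.05, subcultured to mid-log, rediluted to OD600 = 0.05, 3 mL with compound; OD620 read at 1, 3, 5, 7, 9, 11 and 24 h at 37 °C; DMSO negative control.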

Pseudomonas aeruginosa [8] = assay: Inhibition of rhamnolipid production in Pseudomonas aeruginosa PAO1 at 1/4 times MIC by orcinol method; format: functional; outline: as §2
Pseudomonas aeruginosa [9] = assay: Inhibition of pyocyanin production in Pseudomonas aeruginosa PAO1 at 1/2 time MIC incubated for 18 hrs; format: functional
Outline: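 Overnight PAO1 in LB diluted to OD600 = 0.05, subcultured 5–7 h to mid-log, rediluted to OD600 = 0.05. 5 mL with compound grown 18 h at 37 °C, 200 rpm. Supernatant extracted with 3 mL chloroform, back-extracted into 0.2 M HCl, absorbance at 520 nm.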

Pseudomonas aeruginosa [10] = assay: Induction of biofilm eradication in Pseudomonas aeruginosa PAO1 at 25 ug/ml by crystal violet staining based assay; format: functional; details: dose 25 µg/ml
Outline: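 PAO1 biofilms grown overnight at 37 °C in LB in 24-well plates, washed with PBS, then fresh LB with compound added and grown overnight again. Washed, methanol-fixed, crystal violet stained, ethanol solubilised, read at OD570. DMSO negative, resveratrol positive control.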

Pseudomonas aeruginosa [11] = assay: Anti-virulence effect in Pseudomonas aeruginosa PAO1 assessed as inhibition of pyocyanin production at 25 ug/ml; format: functional; set-up: scale not given: the % may be the effect or the level left; details: dose 25 µg/ml
Outline: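 Overnight PAO1 culture in LB at 37 °C, diluted to OD600 0.05 and subcultured 5–7 h to mid-log phase, then re-diluted to OD600 0.05. Grown 18 h at 37 °C and 200 rpm with compound (6.25, 12.5, 25 μg mL−1) or DMSO. Supernatant extracted into chloroform, back-extracted into 0.2 M HCl, read at 520 nm.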

Pseudomonas aeruginosa [12] = assay: Anti-virulence effect in Pseudomonas aeruginosa PAO1 assessed as decrease in protease level at 25 ug/ml; format: functional; set-up: scale not given: the % may be the effect or the level left; details: dose 25 µg/ml
Outline: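 Overnight PAO1 culture diluted 1:100 into LB with compound (6.25–25 μg mL−1), grown at 37 °C and 180 rpm; DMSO and RSV (25 μg mL−1) as controls. Culture supernatant mixed with 2% azocasein in 1 M Tris–HCl pH 8.0 for 15 min at 37 °C. Reaction stopped with 10% TCA, centrifuged, NaOH added, read at OD440.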

Pseudomonas aeruginosa [13] = assay: Inhibition of biofilm formation in Pseudomonas aeruginosa PAO1 at 25 ug/ml incubated for 24 hrs crystal violet staining based assay; format: functional
Outline: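 PAO1 grown statically for 24 h in LB ± compound in 24-well plates. Planktonic cells removed; attached cells stained with 0.05% crystal violet, rinsed, dissolved in 95% ethanol, read at OD570. DMSO negative, resveratrol positive control; SD from three independent experiments.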

Pseudomonas aeruginosa [14] = assay: Anti-virulence effect in Pseudomonas aeruginosa PAO1 assessed as inhibition of rhamnolipid production at 25 ug/ml; format: functional; set-up: scale not given: the % may be the effect or the level left; details: dose 25 µg/ml
Outline: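 PAO1 culture supernatant from growth with compound (6.25–25 μg mL−1) at 37 °C and 180 rpm, or with DMSO or RSV (25 μg mL−1) as controls. Orcinol assay: 100 μL sample plus 0.19% orcinol in 53% H2SO4, heated 30 min at 80 °C, cooled, read at 421 nm. At least three experiments in triplicate.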

Pseudomonas aeruginosa [15] = assay: Anti-virulence effect in Pseudomonas aeruginosa PAO1 assessed as inhibition of EPS production at 25 ug/ml; format: functional; set-up: scale not given: the % may be the effect or the level left; details: dose 25 µg/ml
Outline: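 PAO1 grown with compound (6.25–25 μg mL−1) in 24-well plates for 24 h at 37 °C and 180 rpm; DMSO and RSV (25 μg mL−1) as controls. Biofilms washed with water, then treated with 0.9% NaCl, 5% phenol and 0.2% hydrazine sulfate. Held 1 h in the dark, read at OD490. Three independent experiments.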

inhibition [1]: Active; Showed Higher Activity | inhibition [5]: Active; Strong Inhibition Observed | MIC (Pseudomonas aeruginosa [7]): 6 mg/L (≈ 22.9 µM)
SMILES: COc1ccc2[nH]cc(Cc3ccccc3C#N)c2c1
inhibition (INH) (Pseudomonas aeruginosa [2]): 44% | inhibition (Pseudomonas aeruginosa [3]): Active | inhibition (Pseudomonas aeruginosa [4]): Dose-dependent-effect | inhibition (INH) (Pseudomonas aeruginosa [6]): 7% | inhibition (INH) (Pseudomonas aeruginosa [8]): 30% | inhibition (Pseudomonas aeruginosa [9]): Active; Showed Higher Activity Than Positive Control Rsv

SMILES: Oc1ccc(/C=C/c2cc(O)cc(O)c2)cc1 [RESVERATROL]
Activity (Pseudomonas aeruginosa [10]): 47% | inhibition (Pseudomonas aeruginosa [4]): Dose-dependent-effect | Activity (Pseudomonas aeruginosa [11]): 26% | Activity (Pseudomonas aeruginosa [12]): 26% | inhibition at 25 µg/mL (Pseudomonas aeruginosa [13]): 55% | inhibition (INH) (Pseudomonas aeruginosa [9]): 38% | Activity (Pseudomonas aeruginosa [14]): 12% | Activity (Pseudomonas aeruginosa [15]): 22%
